Test results as given in paper PMC8809394 (Chemical Science, 2022).
Where a chain is given by its changes, count along the chain named. Values joined by “and” are separate entries in the source; they are usually repeats but may differ in a detail not shown here. Equal values may be shown once.

Tests used:
Luminescence lifetime = assay type: physicochemical; conditions: MQ H2O; λexc 450 nm, λem 620 nm; covalent ArMs 50 μM
[1] = target: T1, POPWT (prolyl oligopeptidase) (Pyrococcus furiosus, UniProt Q51714); assay: Luminescence lifetime titration, cofactor binding to POPWT; conditions: for Kd: POPWT 0-300 μM, cofactor 5 μM, MQ H2O (+/- 0.5% ACN); for Δ lifetime (free vs. bound cofactor): non-covalent binding to POPWT
T1 sequence (Q51714 1-616): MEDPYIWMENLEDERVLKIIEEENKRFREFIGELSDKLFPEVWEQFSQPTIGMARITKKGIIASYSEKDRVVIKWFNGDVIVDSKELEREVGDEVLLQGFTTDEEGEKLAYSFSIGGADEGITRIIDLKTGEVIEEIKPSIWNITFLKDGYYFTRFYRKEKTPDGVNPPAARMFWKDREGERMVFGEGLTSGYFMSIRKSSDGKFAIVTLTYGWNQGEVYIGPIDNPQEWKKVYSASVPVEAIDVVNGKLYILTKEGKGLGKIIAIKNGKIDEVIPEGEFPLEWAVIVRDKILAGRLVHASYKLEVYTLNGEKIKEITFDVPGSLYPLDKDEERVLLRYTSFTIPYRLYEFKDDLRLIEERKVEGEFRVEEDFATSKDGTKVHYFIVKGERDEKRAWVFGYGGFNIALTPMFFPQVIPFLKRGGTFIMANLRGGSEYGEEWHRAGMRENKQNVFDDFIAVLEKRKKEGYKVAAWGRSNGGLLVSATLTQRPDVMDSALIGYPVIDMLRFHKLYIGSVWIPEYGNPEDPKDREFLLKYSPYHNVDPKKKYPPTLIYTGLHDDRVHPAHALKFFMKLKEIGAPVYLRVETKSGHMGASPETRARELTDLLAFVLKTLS
How it was run: (§1)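 Non-covalent binding is measured by luminescence lifetime titration of the Ru(Bpy)3 2+-type cofactor against Pyrococcus furiosus prolyl oligopeptidase scaffold variants. Kd comes from the titration. Δ lifetime is the lifetime difference between free and bound cofactor. Each plotted point is a single measurement. Error bars are standard deviations from single-exponential tail fitting of the decay data.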

[2] = target: T2, POPNeut (prolyl oligopeptidase variant) (Pyrococcus furiosus, UniProt Q51714, G99A/K255A/R198A/R338A/R55A/W142A/Y326A); assay: Luminescence lifetime titration, cofactor binding to POPNeut
T2 sequence (Q51714 1-616 R55A/G99A/W142A/R198A/K255A/Y326A/R338A): T1 sequence (Q51714 1-616) with R55A, G99A, W142A, R198A, K255A, Y326A, R338A
How it was run: as §1

[3] = target: T3, POPNeg (prolyl oligopeptidase variant) (Pyrococcus furiosus, UniProt Q51714, G99D/K255A/R198A/R338A/R55A/W142D/Y326D); assay: Luminescence lifetime titration, cofactor binding to POPNeg; conditions: non-covalent binding to POPNeg
T3 sequence (Q51714 1-616 R55A/G99D/W142D/R198A/K255A/Y326D/R338A): T1 sequence (Q51714 1-616) with R55A, G99D, W142D, R198A, K255A, Y326D, R338A
How it was run: as §1

BSA = BSA (Bos taurus, UniProt P02769); assay: Luminescence lifetime titration with BSA; assay type: binding; conditions: 3a 5 μM, BSA in MQ H2O
BSA, sequence (P02769 25-607): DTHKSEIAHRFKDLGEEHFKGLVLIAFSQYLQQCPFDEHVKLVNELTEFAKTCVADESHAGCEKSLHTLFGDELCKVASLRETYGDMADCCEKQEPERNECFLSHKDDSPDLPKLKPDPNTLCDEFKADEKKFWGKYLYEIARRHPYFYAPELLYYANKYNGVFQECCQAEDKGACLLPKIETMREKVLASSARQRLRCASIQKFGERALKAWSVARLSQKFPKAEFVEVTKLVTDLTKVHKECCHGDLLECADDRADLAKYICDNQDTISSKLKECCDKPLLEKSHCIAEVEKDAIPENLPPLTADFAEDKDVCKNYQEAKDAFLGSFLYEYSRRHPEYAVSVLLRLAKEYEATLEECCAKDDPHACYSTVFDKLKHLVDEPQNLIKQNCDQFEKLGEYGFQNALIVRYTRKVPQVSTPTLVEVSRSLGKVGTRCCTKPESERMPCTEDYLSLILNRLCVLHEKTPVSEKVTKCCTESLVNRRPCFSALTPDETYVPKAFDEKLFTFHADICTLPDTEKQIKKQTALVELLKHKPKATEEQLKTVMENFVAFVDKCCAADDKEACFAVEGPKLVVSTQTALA

[4] = deoxygenated acetonitrile ref 5,8; cited from earlier work

SMILES | Lifetime (luminescence) (Luminescence lifetime) [ns] | Kd [1] | Δ lifetime (free vs. bound cofactor) [1] [ns] | Kd ([2]; POPNeut 0-300 μM, cofactor 5 μM, MQ H2O) | Δ lifetime (free vs. bound cofactor) ([2]; non-covalent binding to POPNeut) [ns] | Δ lifetime (free vs. bound cofactor) [3] [ns] | binding to BSA (BSA) | binding to BSA (BSA; listed as Ru(Bpy)3^2+) | luminescence lifetime [4] [ns]
[Cl-].[Cl-].[Ru+2].c1ccc(-c2ccccn2)nc1.c1ccc(-c2ccccn2)nc1.c1ccc(-c2ccccn2)nc1 [3a, Ru(Bpy)3^2+] | 573 | 28 µM and 28.3 µM | 96 | 1.7 µM and 1.65 µM | 166 | 183 | minimal non-specific binding affinity | negligible binding | 930
[Ru+2].c1ccc(-c2ccccn2)nc1.c1ccc(-c2ccccn2)nc1.c1ccc(-c2ccccn2)nc1 [3b] |  | 30 µM and 30.1 µM | 110 |  |  |  |  |  | 
O=C([O-])c1ccnc(-c2cc(C(=O)[O-])ccn2)c1.[Ru+2].c1ccc(-c2ccccn2)nc1.c1ccc(-c2ccccn2)nc1 [3d] |  | 30 µM and 29.5 µM | 35 |  |  | 125 |  |  | 
